ChEMBL document CHEMBL1126076, “Synthesis and thromboxane A2/prostaglandin H2 receptor antagonistic activity of phenol derivatives” (J Med Chem, 1992)

system: Rattus norvegicus; test: Compound was tested in vivo for the inhibition of U-46619-induced bronchoconstriction in rat, 1 hr after oral administration at a dose of 5 mg/Kg.; assay type: functional; conditions: read-out: Inhibition
Summary of the method: (§1)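 Male Sprague-Dawley rats received drug suspended in 5% gum arabic orally 1 h before U-46619 (30 µg/kg, iv). Bronchoconstriction was recorded by the Konzett-Rössler method and expressed as percent inhibition versus control, tested with Dunnett's test.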

| SMILES | inhibition in vivo at 5 mg/kg |
| --- | --- |
| Cc1c(O)c(C(CCCCCC(=O)O)c2ccc(F)cc2)c(C)c2c1CCC2 (stereo unspecified) | 48% |

system: Cavia porcellus; test: The compound was tested in vivo for the inhibition of U-46619-induced bronchoconstriction in guinea pig, 1 hr after oral administration at a dose of 0.31 mg/Kg.; assay type: functional; conditions: PIG1, po
Summary of the method: (§2)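 Guinea pigs received drug suspended in 5% gum arabic orally 1 h before U-46619 challenge. The result is percent inhibition of bronchoconstriction versus control, tested with Dunnett's test.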

| SMILES | inhibition in vivo at 0.31 mg/kg |
| --- | --- |
| Cc1c(C)c(C=O)c(C)c(C(CCCCCC(=O)O)c2ccc(F)cc2)c1O (stereo unspecified) | 33% |
| Cc1c(C)c(CO)c(C)c(C(CCCCCC(=O)O)c2ccc(F)cc2)c1O (stereo unspecified) | 57% |
| Cc1c(C)c2c(c(C(CCCCCC(=O)O)c3ccc(F)cc3)c1O)CCC2=O (stereo unspecified) | -3% |

species: Oryctolagus cuniculus; test: Concentration required to reduced U-46619-induced contraction of the rabbit aorta by 50%; assay type: functional; conditions: not given

| SMILES | IC50 |
| --- | --- |
| Cc1c(O)c(C(CCCCCC(=O)O)c2ccc(F)cc2)c(C)c2c1CCC2 (stereo unspecified) | 230 nM |

system: Rattus norvegicus; test: The compound was tested in vivo for the inhibition of U-46619-induced bronchoconstriction in rat, 1 hr after oral administration at a dose of 5 mg/Kg.; assay type: functional; conditions: not given; summary of the method: as §1

| SMILES | inhibition in vivo at 5 mg/kg |
| --- | --- |
| Cc1c(C)c(C=O)c(C)c(C(CCCCCC(=O)O)c2ccc(F)cc2)c1O (stereo unspecified) | 68% |
| Cc1c(C)c(CO)c(C)c(C(CCCCCC(=O)O)c2ccc(F)cc2)c1O (stereo unspecified) | < 65% |
| CC(=O)c1c(C)c(C)c(O)c(C(CCCCCC(=O)O)c2ccc(F)cc2)c1C (stereo unspecified) | 42% |
| Cc1c(C)c2c(c(C(CCCCCC(=O)O)c3ccc(F)cc3)c1O)CCC2=O (stereo unspecified) | 78% |
| O=C(O)Cc1ccc(CCNS(=O)(=O)c2ccc(Cl)cc2)cc1 [DALTROBAN] | < 73% |

species: Oryctolagus cuniculus; test: Concentration required to reduced U-46619-induced contraction of the rabbit aorta by 50%.; assay type: functional; conditions: not given

| SMILES | IC50 |
| --- | --- |
| Cc1c(C)c(C=O)c(C)c(C(CCCCCC(=O)O)c2ccc(F)cc2)c1O (stereo unspecified) | 10 nM |
| Cc1c(C)c(C=O)c(C)c(C(CCCCCC(=O)O)c2ccccc2)c1O (stereo unspecified) | 190 nM |
| O=C(O)Cc1ccc(CCNS(=O)(=O)c2ccc(Cl)cc2)cc1 [DALTROBAN] | 120 nM |

system: Cavia porcellus; test: Compound was tested in vivo for the inhibition of U-46619-induced bronchoconstriction in guinea pig, 1 hr after oral administration at a dose of 5 mg/Kg.; assay type: functional; conditions: PIG1, po, read-out: Inhibition; summary of the method: as §2

| SMILES | inhibition in vivo at 5 mg/kg |
| --- | --- |
| Cc1c(O)c(C(CCCCCC(=O)O)c2ccc(F)cc2)c(C)c2c1CCC2 (stereo unspecified) | 76% |

system: Rattus norvegicus; test: The compound was tested in vivo for the inhibition of U-46619-induced bronchoconstriction in rat, 1 hr after oral administration at a dose of 1.25 mg/Kg.; assay type: functional; conditions: not given; summary of the method: as §1

| SMILES | inhibition in vivo at 1.25 mg/kg |
| --- | --- |
| Cc1c(C)c(C=O)c(C)c(C(CCCCCC(=O)O)c2ccc(F)cc2)c1O (stereo unspecified) | < 54% |
| Cc1c(C)c(CO)c(C)c(C(CCCCCC(=O)O)c2ccc(F)cc2)c1O (stereo unspecified) | < 40% |
| Cc1c(C)c2c(c(C(CCCCCC(=O)O)c3ccc(F)cc3)c1O)CCC2=O (stereo unspecified) | < 50% |

system: Cavia porcellus; test: The compound was tested in vivo for the inhibition of U-46619-induced bronchoconstriction in guinea pig, 1 hr after oral administration at a dose of 5 mg/Kg.; assay type: functional; conditions: PIG1, po; summary of the method: as §2

| SMILES | inhibition in vivo at 5 mg/kg |
| --- | --- |
| Cc1c(C)c(C=O)c(C)c(C(CCCCCC(=O)O)c2ccc(F)cc2)c1O (stereo unspecified) | 84% |
| Cc1c(O)c(C(CCCCCC(=O)O)c2ccc(F)cc2)c(C)c2c1CC(=O)C2 (stereo unspecified) | < 42% |
| CC(=O)c1c(C)c(C)c(O)c(C(CCCCCC(=O)O)c2ccc(F)cc2)c1C (stereo unspecified) | 76% |
| Cc1c(C)c2c(c(C(CCCCCC(=O)O)c3ccc(F)cc3)c1O)CCC2=O (stereo unspecified) | < 95% |
| Cc1c(C)c(C=O)c(C)c(C(CCCCCC(=O)O)c2ccccc2)c1O (stereo unspecified) | 30% |
| O=C(O)Cc1ccc(CCNS(=O)(=O)c2ccc(Cl)cc2)cc1 [DALTROBAN] | < 84% |

species: Cavia porcellus; test: Compound was evaluated for inhibition of specific binding of [3H]U-46619 to guinea pig platelet membrane.; assay type: functional; conditions: not given
Summary of the method: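 Guinea pig blood was drawn by cardiac puncture into 0.315% citrate plus 1 mM aspirin (final). PRP platelets were washed in 25 mM Tris-HCl/5 mM MgCl2 pH 7.4, sonicated, and the 100000 g pellet used at 1 mg/mL protein. Membranes were incubated with 4 nM [3H]U-46619 and drug at 25 °C for 30 min, then filtered and counted. The IC50 is for specific binding, with 2–6 replicates per dose.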

| SMILES | IC50 |
| --- | --- |
| Cc1c(C)c(C=O)c(C)c(C(CCCCCC(=O)O)c2ccc(F)cc2)c1O (stereo unspecified) | 4.4 nM |
| CC(=O)c1c(C)c(C)c(O)c(C(CCCCCC(=O)O)c2ccc(F)cc2)c1C (stereo unspecified) | 80 nM |
| Cc1c(C)c2c(c(C(CCCCCC(=O)O)c3ccc(F)cc3)c1O)CCC2=O (stereo unspecified) | 13 nM |

species: Homo sapiens; test: Concentration required to reduced U-46619-induced aggregation of human platelet by 50%; assay type: functional; conditions: not given
Summary of the method: (§3)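 Healthy male volunteers, medication-free for at least 10 days, gave blood into 3.8% sodium citrate. PRP was adjusted to 400000 platelets/µL with PPP, preincubated at 37 °C for 2 min, then given drug or vehicle for 2 min. Aggregation was triggered with submaximal U-46619 (1–3 µM) and read photometrically (Born).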

| SMILES | IC50 |
| --- | --- |
| Cc1c(O)c(C(CCCCCC(=O)O)c2ccc(F)cc2)c(C)c2c1CCC2 (stereo unspecified) | 310 nM |

species: Homo sapiens; test: Concentration required to reduced U-46619-induced aggregation of human platelet by 50%.; assay type: functional; conditions: not given; summary of the method: as §3

| SMILES | IC50 |
| --- | --- |
| Cc1c(C)c(C=O)c(C)c(C(CCCCCC(=O)O)c2ccc(F)cc2)c1O (stereo unspecified) | 310 nM |
| Cc1c(C)c(C=O)c(C)c(C(CCCCCC(=O)O)c2ccccc2)c1O (stereo unspecified) | 1400 nM |
| O=C(O)Cc1ccc(CCNS(=O)(=O)c2ccc(Cl)cc2)cc1 [DALTROBAN] | 640 nM |

species: Homo sapiens; test: Concentration required to reduced U-46619-induced aggregation of human platelet by 50%.(values in parentheses are 95% confidence limits); assay type: functional; conditions: not given; summary of the method: as §3

| SMILES | IC50 |
| --- | --- |
| Cc1c(C)c(CO)c(C)c(C(CCCCCC(=O)O)c2ccc(F)cc2)c1O (stereo unspecified) | 79 nM |
| CC(=O)c1c(C)c(C)c(O)c(C(CCCCCC(=O)O)c2ccc(F)cc2)c1C (stereo unspecified) | 69 nM |
| Cc1c(C)c2c(c(C(CCCCCC(=O)O)c3ccc(F)cc3)c1O)CCC2=O (stereo unspecified) | 78 nM |

system: Cavia porcellus; test: compound was tested in vivo for the inhibition of U-46619-induced bronchoconstriction in guinea pig, 1 hr after oral administration at a dose of 1.25 mg/Kg.; assay type: functional; conditions: PIG1, po; summary of the method: as §2

| SMILES | inhibition in vivo at 1.25 mg/kg |
| --- | --- |
| Cc1c(O)c(C(CCCCCC(=O)O)c2ccc(F)cc2)c(C)c2c1CCC2 (stereo unspecified) | 37% |

system: Thromboxane A2 receptor (Cavia porcellus); test: Inhibition of specific binding of [3H]U-46619 to TXA2/PGH2 receptor in guinea pig platelet membrane; conditions: not given

| SMILES | IC50 |
| --- | --- |
| Cc1c(C)c(CO)c(C)c(C(CCCCCC(=O)O)c2ccccc2)c1O (stereo unspecified) | 820 nM |
| CCCCC(=O)c1c(C)c(C)c(O)c(C(CCCCCC(=O)O)c2ccc(F)cc2)c1C (stereo unspecified) | 190 nM |
| Cc1c(O)c(C(CCCCCC(=O)O)c2ccc(F)cc2)c(C)c2c1CCC2 (stereo unspecified) | 49 nM |
| Cc1c(C)c2c(c(C(CCCCCC(=O)O)c3ccc(F)cc3)c1O)CCCC2=O (stereo unspecified) | 76 nM |
| Cc1c(O)c(C(CCCCCC(=O)O)c2ccc(F)cc2)c(C)c2c1CC(=O)C2 (stereo unspecified) | 79 nM |
| Cc1c(C)c2c(c(C(CCCCCC(=O)O)c3ccc(F)cc3)c1O)CCC2 (stereo unspecified) | 160 nM |
| Cc1c(C)c2c(c(C(CCCCCC(=O)O)c3ccc(F)cc3)c1O)CCC2=O (stereo unspecified) | 13 nM |
| O=C(O)Cc1ccc(CCNS(=O)(=O)c2ccc(Cl)cc2)cc1 [DALTROBAN] | 62 nM |

The next lines start with the values.

| IC50 | SMILES |
| --- | --- |
| 450 nM | Cc1cc(C)c(C(CCCCCC(=O)O)c2ccc(F)cc2)c(O)c1C (stereo unspecified) |
| 250 nM | CC(=O)c1c(C)c(C)c(C(CCCCCC(=O)O)c2ccc(F)cc2)c(O)c1C (stereo unspecified) |
| 32 nM | Cc1c(C)c(CO)c(C)c(C(CCCCCC(=O)O)c2ccc(F)cc2)c1O (stereo unspecified) |
| 650 nM | Cc1c(C)c(C(CCCCCC(=O)O)c2ccc(F)cc2)c(O)c(C)c1CO (stereo unspecified) |
| 240 nM | Cc1cc(C)c(O)c(C(CCCCCC(=O)O)c2ccc(F)cc2)c1C (stereo unspecified) |
| 130 nM | Cc1c(C)c(C)c(C(CCCCCC(=O)O)c2ccc(F)cc2)c(O)c1C (stereo unspecified) |
| 840 nM | Cc1c(C)c(Cl)c(C)c(C(CCCCCC(=O)O)c2ccc(F)cc2)c1O (stereo unspecified) |
| 250 nM | Cc1c(C)c(CCO)c(C)c(C(CCCCCC(=O)O)c2ccc(F)cc2)c1O (stereo unspecified) |
| 80 nM | CC(=O)c1c(C)c(C)c(O)c(C(CCCCCC(=O)O)c2ccc(F)cc2)c1C (stereo unspecified) |
| 3200 nM | Cc1c(C)c(C(=O)O)c(C)c(C(CCCCCC(=O)O)c2ccc(F)cc2)c1O (stereo unspecified) |
| 200 nM | Cc1c(C)c(Br)c(C)c(C(CCCCCC(=O)O)c2ccc(F)cc2)c1O (stereo unspecified) |
| 340 nM | COCc1c(C)c(C)c(O)c(C(CCCCCC(=O)O)c2ccc(F)cc2)c1C (stereo unspecified) |

species: Oryctolagus cuniculus; test: Concentration required to reduced U-46619-induced contraction of the rabbit aorta by 50%.(values in parentheses are 95% confidence limits); assay type: functional; conditions: not given

| SMILES | IC50 |
| --- | --- |
| Cc1c(C)c(CO)c(C)c(C(CCCCCC(=O)O)c2ccc(F)cc2)c1O (stereo unspecified) | 32 nM |
| CC(=O)c1c(C)c(C)c(O)c(C(CCCCCC(=O)O)c2ccc(F)cc2)c1C (stereo unspecified) | 270 nM |
| Cc1c(C)c2c(c(C(CCCCCC(=O)O)c3ccc(F)cc3)c1O)CCC2=O (stereo unspecified) | 27 nM |

system: Cavia porcellus; test: The compound was tested in vivo for the inhibition of U-46619-induced bronchoconstriction in guinea pig, 1 hr after oral administration at a dose of 1.25 mg/Kg.; assay type: functional; conditions: PIG1, po; summary of the method: as §2

| SMILES | inhibition in vivo at 1.25 mg/kg |
| --- | --- |
| Cc1c(C)c(C=O)c(C)c(C(CCCCCC(=O)O)c2ccc(F)cc2)c1O (stereo unspecified) | < 67% |
| CC(=O)c1c(C)c(C)c(O)c(C(CCCCCC(=O)O)c2ccc(F)cc2)c1C (stereo unspecified) | 22% |
| Cc1c(C)c2c(c(C(CCCCCC(=O)O)c3ccc(F)cc3)c1O)CCC2=O (stereo unspecified) | 59% |
| O=C(O)Cc1ccc(CCNS(=O)(=O)c2ccc(Cl)cc2)cc1 [DALTROBAN] | 36% |
